hIAP inh = blocks human intestinal alkaline phosphatase; P09923; purified IAP, CDP-Star luminescence, 30 min; inhibition, % at 10 µM; 330,000 tested, 0.12% active; AID 2544;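 active = inhibition reaching a set limit with compound at 10 µM in the primary screen, cut at about 35% in these data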;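 note: plate controls were DMSO wells with enzyme for no effect and no-enzyme buffer wells for full effect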
Target sequence (P09923 whole entry, looked up): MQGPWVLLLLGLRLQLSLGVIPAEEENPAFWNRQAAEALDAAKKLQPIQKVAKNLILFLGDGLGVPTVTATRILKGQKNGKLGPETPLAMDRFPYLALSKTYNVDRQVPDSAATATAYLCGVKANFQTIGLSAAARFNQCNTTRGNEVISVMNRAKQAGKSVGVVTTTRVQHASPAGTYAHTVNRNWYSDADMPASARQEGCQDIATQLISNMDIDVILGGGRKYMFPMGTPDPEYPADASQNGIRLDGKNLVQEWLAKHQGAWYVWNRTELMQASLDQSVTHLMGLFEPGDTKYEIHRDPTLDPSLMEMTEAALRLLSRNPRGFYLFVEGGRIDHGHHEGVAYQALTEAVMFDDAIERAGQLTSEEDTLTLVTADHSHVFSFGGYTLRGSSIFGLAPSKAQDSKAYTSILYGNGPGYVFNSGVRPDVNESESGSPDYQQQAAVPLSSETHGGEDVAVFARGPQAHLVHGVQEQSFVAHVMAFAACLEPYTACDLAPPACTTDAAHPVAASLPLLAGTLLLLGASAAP
mIAP inh = blocks mouse intestinal alkaline phosphatase; purified mouse IAP, CDP-Star luminescence, 30 min; inhibition, % at 10 µM; 330,000 tested, 0.2% active;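 active = inhibition of at least 40% at 10 µM in the primary screen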;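 note: plate controls were DMSO with enzyme for no effect and no enzyme wells for full effect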
mIAP act = increases mouse intestinal alkaline phosphatase activity; muIAP, CDP-Star luminescence, 30 min; stronger effect = higher value; 1 = vehicle-only enzyme signal, 0 = enzyme-free wells; activation factor at 10 µM; AID 2805; 330,000 tested, 0.24% active;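 active = activation factor of at least 2 at 20 µM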
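Assay system: mouse IAP enzyme; Reagent: CDP-Star chemiluminescent phosphatase substrate; Compound: DMSO-dissolved test compounds; Incubation: 30 min, room temperature; Technique: luminescence from enzymatic CDP-Star hydrolysis; Controls: DMSO-only wells and no-enzyme negative control.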
hIAP activ = human IAP activation | P09923 | purified human IAP, CDP-Star luminescence, 30 min; stronger effect = higher value; 1 = vehicle-only enzyme, 0 = enzyme-free background | activation factor at 10 µM | 330,000 tested, 0.16% active | AID 2524;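 active = activation factor of the enzyme at least 2-fold when tested at 20 µM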
bIAP activator = increases bovine intestinal alkaline phosphatase activity; 200,000 tested, 0.17% active; activation factor at 20 µM; purified bovine IAP, CDP-star luminescence, 30 min; stronger effect = higher value; fold of DMSO-control signal, blank-subtracted;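 active = activation factor of 2 or more at 20 µM, a signal rise over negative controls twice the positive control's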
bIAP inh = intestinal alkaline phosphatase (bovine) inhibition; purified bovine IAP, CDP-star luminescence, 30 min; 190,000 tested, under 10 active; inhibition, % at 20 µM;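 active = over 50% inhibition of intestinal alkaline phosphatase at 20 µM in the single-dose screen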
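System: Purified bovine intestinal alkaline phosphatase (IAP) enzyme | Input: IAP diluted 1/65,000,000 in the well | Also added: CDP-star chemiluminescent phosphatase substrate, 30 µM final | Dosing: 20 µM single dose | Times: Enzyme reaction for 30 min at room temperature | Detection: Luminescence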
hIAP act confirm = human IAP activation confirmation; activation (%Activity, negative = activation), % at 8.3 µM; shares compounds with hIAP activ; AID 434926; purified IAP, CDP-Star luminescence, 30 min; stronger effect = lower value; 880 tested, 10% active;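 active = at least twofold enzyme activation in any of six single-dose repeats, which the averaged readout prints as negative percent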
Numbers without * were called inactive; . = no result shown; + = active, no number. In the library only some 0.72% were active in any assay of this set; here they are far more common.

SMILES	hIAP inh	mIAP inh	mIAP act	hIAP activ	bIAP activator	bIAP inh	hIAP act confirm
CCNC(=S)NNC(=O)CSc1nc2ccccc2[nH]1	-143	-10	1.1	2.4*	1.3	-29	-30
C=CCN1C=CC(=CC=C(C#N)C#N)C=C1	35*	31	0.69	0.65	.	.	-4
COC(=O)c1ccc(C(=O)OC)c(NC(=O)Nc2ccc3c(c2)OCO3)c1	-124	4	0.95	2.2*	0.9	10	+
CN1C(=O)/C(=C/c2cc(N=Nc3ccccc3)ccc2O)SC1=S	46*	40*	0.6	0.54	0.7	28	-54
CC(C)CC(=O)NC(=S)NNC(=O)c1ccc(NC(=O)C2CCCCC2)cc1	-126	-8	1.1	2.3*	1.4	-36	62
CCOC(=O)N1CCN(S(=O)(=O)c2ccc3c4c(cccc24)C(=O)N3)CC1	-21	1	0.99	1.2	.	.	.
CCOC(=O)c1sc(NC(=O)CSc2n[nH]c(-c3ccc(Cl)cc3Cl)n2)c(C#N)c1C	69*	32	0.68	0.31	0.9	13	-1
COc1ccccc1OC(=O)c1cc2ccccc2oc1=O	6	9	0.91	0.94	.	.	.
Cc1ncoc1C(=O)Nc1ccc2c(c1)OCCO2	16	8	0.92	0.84	0.9	5	.
O=C(N/N=C/c1ccc(F)cc1)c1cc(-c2ccccn2)nc2ccccc12	4	13	0.87	0.96	.	.	.
COc1ccc(-n2nc3c(N4CCC(C(=O)NCc5cccc(C)c5)CC4)nnc(C)c3c2C)cc1	-121	-27	1.3	2.2*	.	.	-42
O=C(Cc1csc(-c2ccccc2)n1)Nc1ccc(C(F)(F)F)cc1	-4	1	0.99	1	0.8	16	.
COc1ccc(NC(=O)CN(C)C(=O)CN2C(=O)C3CCCCC3C2=O)cc1 (stereo unspecified)	-1	4	0.96	1	.	.	.
CCOC(=O)C1=C(c2ccccc2)N=c2s/c(=C\c3cccc(O)c3)c(=O)n2C1c1cccs1 (stereo unspecified)	20	8	0.92	0.8	1	-1	.
CCn1c(C)nc2cc(C(=O)NNC(=S)Nc3ccc(C)cc3)ccc21	-101	-15	1.2	2*	.	.	-48
O=C(CSc1nnc(-c2ccccc2O)n1Cc1ccccc1)NNC(=O)c1ccccc1O	-146	20	0.8	2.5*	1	-4	-41
O=C(Cn1nc(-c2ccccc2)oc1=O)OCC(=O)c1ccc(F)c(F)c1	6	-15	1.2	0.94	.	.	.
COc1ccc2[nH]c(C(=O)N/N=C/c3ccc(O)cc3O)cc2c1	-104	18	0.82	2*	.	.	-9
COc1cc(OC)cc(C(=O)NNC(=O)C(=O)Nc2cc(OC)c(Cl)cc2OC)c1	39*	-2	1	0.61	.	.	-34
N#CCCn1cc(C(=O)N2CCCCC2)c(-c2cccc([N+](=O)[O-])c2)n1	2	11	0.89	0.98	1	-3	.
CCOC(=O)C1CCCN(C(=O)c2cccc(S(=O)(=O)N(C)c3c(C)n(C)n(-c4ccccc4)c3=O)c2)C1 (stereo unspecified)	-16	-1	1	1.2	.	.	.
O=C(NCCc1ccc(Cl)cc1)c1ccc2[nH]c(=O)c(=O)[nH]c2c1	-100	-6	1.1	2*	.	.	-38
Fc1cccc(/C=N/Nc2ncnc3nc[nH]c23)c1	-97	-10	1.1	2	1	0	.
CCCCCCc1ccc(N2C[C@H](Cc3ccccc3)[C@@H](CC(=O)NCc3ccc(OC)cc3)C2=O)cc1	14	-100	2	0.85	.	.	.
COc1ccc(OC)c(S(=O)(=O)n2nnc3ccccc32)c1	37*	4	0.96	0.63	0.9	6	-54
SMILES	hIAP inh	mIAP inh	mIAP act	hIAP activ	bIAP activator	bIAP inh	hIAP act confirm
CCn1cc(C(=O)NCCCOC)c(=O)c2cc(S(=O)(=O)N3CCCC3)ccc21	39*	2	0.98	0.61	.	.	-23
CS(=O)(=O)N1CCN(C(=O)c2cc(-c3ccncc3)nc3ccc(Cl)cc23)CC1	-145	1	0.99	2.5*	1	-2	8
Cc1ccc2nc(CCCc3nc4ccc(C)cc4[nH]3)[nH]c2c1	-171	-24	1.2	2.7*	.	.	-60
N#C/C(=C(\O)c1ccco1)c1ccccn1	-105	-4	1	2.1*	0.9	11	55
CCn1c(C)nc2cc(C(=O)NNC(=S)Nc3ccccc3)ccc21	-111	-4	1	2.1*	1.6	-60	29
Cc1cc(Br)ccc1NC(=O)CN(C)C(=O)CN1C(=O)NC(C)(C2CC2)C1=O (stereo unspecified)	0	-14	1.1	1	.	.	.
CCOc1cccc(-c2nc(C(N)=O)c3[nH]c(=O)n(-c4cccc(Cl)c4)c3n2)c1O	-296	20	0.8	4*	1.1	-13	-75*
Oc1ccc(/C=N/Nc2ncnc3nc[nH]c23)cc1	-45	23	0.77	1.4	.	.	.
CC1=NN(c2nc3ccccc3[nH]2)C(=O)/C1=C/N(C)C	-128	-6	1.1	2.3*	1.1	-15	-57*
COc1cc(OC)cc(-c2nnc(NC(=O)CCS(=O)(=O)c3ccc(C)cc3)o2)c1	-16	3	0.97	1.2	.	.	.
CCOC(=O)c1sc(NC(=O)CSc2nc(C)cc(-c3ccccc3)n2)c(C#N)c1C	0	18	0.82	1	0.9	15	.
CNC(=O)c1c(C)nn(-c2ccc(F)c(Cl)c2)c1-c1cc(C)on1	-1	-20	1.2	1	.	.	.
CCCCNC(=S)N/N=C/c1ccc(C#N)cc1	5	3	0.97	0.95	0.9	11	.
CCCCCCN1C=CC(=C/C=C(\C#N)C(=O)OCC)C=C1	44*	36	0.64	0.56	0.6	42	-27
C[C@H](NC(=O)c1nc[nH]c1C(=O)NC1CCNCC1)C(=O)OCc1ccccc1	-12	15	0.85	1.1	.	.	.
COc1cccc(/C=N/NC(=O)c2ccc(=O)[nH]n2)c1O	-144	11	0.89	2.4*	.	.	2
COc1cccc(CNS(=O)(=O)c2cccc(S(=O)(=O)N3CCOCC3)c2)c1	-1	-8	1.1	1	0.9	10	.
O=C(CCNS(=O)(=O)c1ccccc1)NNC(=O)c1cccc(Cl)c1	-10	17	0.83	1.1	.	.	.
CC(=O)Nc1ccc(NC(=O)C2CC(=O)N(C(C)C)C2)cc1 (stereo unspecified)	37*	10	0.9	0.63	.	.	20
CCOc1ccc(OCCC(=O)OCC(=O)N2CCN(S(=O)(=O)c3ccc(Cl)cc3)CC2)cc1	-29	-8	1.1	1.3	.	.	.
S=C(Nc1ccc(Cl)cc1)NC1CC2CCCC(C1)N2C1CCCC1 (stereo unspecified)	9	-96	2	0.91	1.5	-50	.
CCCCn1c(O)c(N=Nc2ccccc2O)c2ccccc21	-174	20	0.8	2.7*	.	.	6

From PubChem BioAssay
